Laboratory results taken from ChEMBL document CHEMBL3244273, “Analgesic activity of novel spiro heterocycles. 2-Amino-7-oxa-3-thia-1-azaspiro[5,5]undec-1-enes and related compounds” (J Med Chem, 1978).
Activity calls are given as the source filed them.

Assays:
[1] = Retardation factor of the compound using benzene-ethyl acetate at ratio of 1:1 as solvent system by thin layer chromatography; type: physicochemical
Rattus norvegicus [2] = experiment: Analgesic activity against po dosed yeast-induced inflamed foot Sprague-Dawley rat model assessed as increase in pain threshold in inflamed paw measured after 2 hrs; type: functional
Mus musculus [3] = experiment: Analgesic activity in po dosed CF-1 mouse assessed as reduction in phenylquinone-induced writhing responses administered 15 mins prior to phenylquinone challenge; type: functional
Rattus norvegicus [4] = species on record: Rattus norvegicus; experiment: Antiinflammatory activity against mycobacterial adjuvant-induced arthritis in rat; type: functional, organism-based
Rattus norvegicus [5] = experiment: Analgesic activity in po dosed Sprague-Dawley rat by tail flick assay; type: functional
[6] = Acute toxicity in ip dosed CF-1S mouse assessed as mortality measured for 24 hrs; type: organism-based; settings: in vivo
Procedure, shortened: (§1)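 Male and female CF-1S mice (17-25 g) received the compound suspended in gum acacia solution, orally or intraperitoneally, in groups of six to ten per dose level. Mortality was followed for 24 h after ip dosing and for 5 days after oral dosing. LD50 was calculated by the Miller-Tainter method.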

[7] = Acute toxicity in po dosed CF-1S mouse assessed as mortality measured for 5 days; type: organism-based; settings: in vivo; procedure, shortened: as §1
Mus musculus [8] = experiment: Analgesic activity in CF-1 mouse assessed as reduction in phenylquinone-induced writhing responses at 200 mg/kg, po administered 15 mins prior to phenylquinone challenge; type: functional
Procedure, shortened: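 Fifteen min later they received 0.25 mL ip of 0.02% 2-phenyl-1,4-benzoquinone in 19:1 water-ethanol. Writhes were counted for 5 min starting 10 min after the injection, and % protection was calculated versus vehicle controls.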

[9] = Retardation factor of the compound using benzene-triethylamine at ratio of 9:1 as solvent system by thin layer chromatography; type: physicochemical
[10] = Rattus norvegicus, Sprague-Dawley, po, 2 h, read-out: ED50
[11] = Mus musculus, CF-1, po, read-out: ED50

Row | Structure (SMILES) | ED50 (Rattus norvegicus [2]; [10]) | ED50 (Mus musculus [3]; [11]) | Activity (Rattus norvegicus [4]) | other results
1 | CC(=O)N(Cc1ccccc1)C1=NC2(CCCCO2)CCS1 (stereo not given) |  |  |  | Rf [1]: 0.37
2 | CCC(=O)O[C@](Cc1ccccc1)(c1ccccc1)[C@H](C)CN(C)C [PROPOXYPHENE] | 60 mg/kg | 48 mg/kg |  | 
3 | CC(=O)Oc1ccccc1C(=O)O [ASPIRIN] | 50 mg/kg | 82 mg/kg |  | 
4 | O=C(/N=C1\NC2(CCCCO2)CCS1)c1ccco1 (stereo not given) |  | 42 mg/kg | inactive | 
5 | Cc1ccc(C(=O)/N=C2\NC3(CCCCO3)CCS2)cc1 (stereo not given) | 0.9 mg/kg | 60 mg/kg | inactive | ED50 (Rattus norvegicus [5]): > 25 mg/kg; LD50 at 24 h [6]: > 400 mg/kg; LD50 at 120 h [7]: 1120 mg/kg
6 | CN1CC[C@]23c4c5ccc(O)c4O[C@H]2[C@@H](O)C=C[C@H]3[C@H]1C5.CN1CC[C@]23c4c5ccc(O)c4O[C@H]2[C@@H](O)C=C[C@H]3[C@H]1C5.O=S(=O)(O)O | 25 mg/kg | 4.8 mg/kg |  | ED50 (Rattus norvegicus [5]): 29.3 mg/kg
7 | COc1ccc2c3c1O[C@H]1[C@@H](O)C=C[C@H]4[C@@H](C2)N(C)CC[C@@]341.COc1ccc2c3c1O[C@H]1[C@@H](O)C=C[C@H]4[C@@H](C2)N(C)CC[C@@]341.O.O=P(O)(O)O.O=P(O)(O)O [CODEINE PHOSPHATE] | 40 mg/kg | 18 mg/kg |  | 
8 | O=C(/N=C1\NC2(CCCCO2)CCS1)c1ccc([N+](=O)[O-])cc1 (stereo not given) | 0.9 mg/kg | 28 mg/kg | inactive | 
9 | CC1(C(=O)/N=C2\NC3(CCCCO3)CCS2)CCCCC1 (stereo not given) | 16 mg/kg | > 200 mg/kg | inactive | 
10 | COc1cccc(OC)c1C(=O)/N=C1\NC2(CCCCO2)CCS1 (stereo not given) | > 200 mg/kg | > 200 mg/kg | inactive | 
11 | NC1=NC2(CCCCO2)CCC1.O=C(O)/C=C\C(=O)O (racemic) | > 50 mg/kg | > 200 mg/kg |  | 
12 | CC(=O)/N=C1\NC2(CCCCO2)CCS1 (stereo not given) | 1.9 mg/kg | 3.1 mg/kg | inactive | 
13 | O=C(/N=C1\NC2(CCCCO2)CCS1)c1cccc(F)c1 (stereo not given) | 1.3 mg/kg | 9.2 mg/kg | inactive | 
14 | c1ccc(/N=C2\NC3(CCCCO3)CCS2)cc1 (racemic) | > 100 mg/kg | > 200 mg/kg |  | Rf [1]: 0.45
15 | COc1ccc2c(c1)c(CC(=O)O)c(C)n2C(=O)c1ccc(Cl)cc1 [INDOMETHACIN] | 1.2 mg/kg | 8.8 mg/kg |  | 
16 | CCCCC1C(=O)N(c2ccccc2)N(c2ccccc2)C1=O [PHENYLBUTAZONE] | 25 mg/kg | 45 mg/kg |  | 
17 | O=C(/N=C1\NC2(CCCCO2)CCS1)c1ccc(F)cc1 (single isomer, unassigned; (-)) | 1.8 mg/kg |  |  | ED50 (Mus musculus [3]): 28 mg/kg
18 | O=C(/N=C1\NC2(CCCCO2)CCS1)c1cccc([N+](=O)[O-])c1 (stereo not given) | 8.2 mg/kg | > 200 mg/kg | inactive | 
19 | S=C(/N=C1\NC2(CCCCO2)CCS1)Nc1ccccc1 (racemic) | > 200 mg/kg | 200 mg/kg | inactive | inhibition in vivo at 200 mg/kg (Mus musculus [8]): -48%
20 | O=C(/N=C1\SCCCN1C(=O)c1ccc(F)cc1)c1ccc(F)cc1 |  |  |  | Rf [1]: 0.5
21 | COc1cc(C(=O)/N=C2\NC3(CCCCO3)CCS2)cc(OC)c1OC (stereo not given) | > 200 mg/kg | > 200 mg/kg | inactive | 
22 | NC1=NC2(CCCCC2)CCS1.O=C(O)/C=C\C(=O)O | 19 mg/kg | 6.6 mg/kg | inactive | ED50 (Rattus norvegicus [5]): > 50 mg/kg
23 | O=C(/N=C1\NC2(CCCCO2)CCS1)c1ccccc1 (stereo not given) | 2.6 mg/kg | 5 mg/kg | inactive | 
24 | O=C(/N=C1\NC2(CCCCO2)CCS1)c1ccc(F)cc1 (single isomer, unassigned; (+)) [listing 1 of 2 here] |  |  |  | ED50 (Mus musculus [3]): 8.8 mg/kg
25 | O=C(/N=C1\NC2(CCCCO2)CCS1)c1ccccc1O (stereo not given) | > 200 mg/kg | > 200 mg/kg | inactive | 
26 | O=C(/N=C1\NC2(CCCCO2)CCS1)c1ccc(Cl)cc1 (stereo not given) | 2.4 mg/kg | 1.1 mg/kg | inactive | 
27 | NC1=NC2(CCCCO2)CCS1.O=C(O)/C=C\C(=O)O (racemic) | 0.6 mg/kg | 3.6 mg/kg | inactive | ED50 (Rattus norvegicus [5]): 12 mg/kg; LD50 at 24 h [6]: 33 mg/kg; LD50 at 120 h [7]: 120 mg/kg

Row | Structure (SMILES) | ED50 (Rattus norvegicus [2]; [10]) | ED50 (Mus musculus [3]; [11]) | Activity (Rattus norvegicus [4]) | other results
28 | O=C(/N=C1\NC2(CCCCC2)CCS1)c1ccc(F)cc1 | > 100 mg/kg | > 200 mg/kg | inactive | 
29 | CC(C)(C)C(=O)/N=C1\NC2(CCCCO2)CCS1 (stereo not given) | 29 mg/kg | 200 mg/kg | inactive | inhibition in vivo at 200 mg/kg (Mus musculus [8]): -53%
30 | Cl.O=C(/N=C1\NC2(CCCO2)CCS1)c1ccc(F)cc1 (stereo not given) | 2 mg/kg | 14.8 mg/kg | inactive | 
31 | Cl.O=C(/C=C/c1ccccc1)/N=C1\NC2(CCCCO2)CCS1 (stereo not given) | 2.5 mg/kg | 17 mg/kg | inactive | 
32 | O=C(/N=C1\NCCCS1)c1ccc(F)cc1 | > 200 mg/kg | > 100 mg/kg | inactive | Rf [1]: 0.36
33 | O=C(/N=C1\NC2(CCCCO2)CCS1)c1cccc2ccccc12 (stereo not given) | 28 mg/kg | > 200 mg/kg |  | 
34 | Cl.c1ccc(C2=NC3(CCCCO3)CCS2)cc1 (racemic) | > 200 mg/kg | > 200 mg/kg |  | 
35 | c1ccc(CNC2=NC3(CCCCO3)CCS2)cc1 (racemic) | > 100 mg/kg | > 200 mg/kg | inactive | Rf [9]: 0.5; Rf [1]: 0.15
36 | O=C(/N=C1\NC2(CCCCO2)CCS1)c1ccccc1Cl (stereo not given) |  | > 200 mg/kg | inactive | 
37 | O=C(/N=C1\NC2(CCCCO2)CCS1)c1ccc(Br)cc1 (stereo not given) | 3.2 mg/kg | > 200 mg/kg | inactive | 
38 | NC1=NC2(CCCO2)CCS1.O=C(O)/C=C\C(=O)O (racemic) | 4 mg/kg | 15 mg/kg | inactive | 
39 | COc1ccc(C(=O)/N=C2\NC3(CCCCO3)CCS2)cc1 (stereo not given) | 6 mg/kg | 62 mg/kg | inactive | 
40 | Cc1cc(C)c(C(=O)/N=C2\NC3(CCCCO3)CCS2)c(C)c1 (stereo not given) | > 200 mg/kg | > 200 mg/kg | inactive | 
41 | O=C(/N=C1\NC2(CCCCO2)CCS1)Nc1ccccc1 (racemic) | > 200 mg/kg | > 200 mg/kg |  | 
42 | O=C1c2ccccc2C(=O)N1C1=NC2(CCCCO2)CCS1 (racemic) | 7 mg/kg | 14.8 mg/kg | inactive | 
43 | O=C(/N=C1\NC2(CCCCO2)CCS1)c1ccc(F)cc1 (stereo in doubt; 33) [listing 1 of 2 here] |  |  |  | ED50 (Rattus norvegicus [2]): 2 mg/kg; ED50 (Mus musculus [3]): 49 mg/kg; ED50 (Rattus norvegicus [5]): 22.3 mg/kg; LD50 at 24 h [6]: 1370 mg/kg; LD50 at 120 h [7]: 630 mg/kg
44 | O=C(/N=C1\NC2(CCCCO2)CCS1)c1ccc(F)cc1 (single isomer, unassigned; (+)) [listing 2 of 2 here] |  |  | inactive | 
45 | O=C(/N=C1\NC2(CCCCO2)CCS1)c1cccs1 (stereo not given) | 3.8 mg/kg | 48 mg/kg | inactive | 
46 | N#Cc1ccc(C(=O)/N=C2\NC3(CCCCO3)CCS2)cc1 (stereo not given) | 1 mg/kg | 60 mg/kg | inactive | 
47 | O=C(/N=C1\NC2(CCCCO2)CCS1)C12CC3CC(CC(C3)C1)C2 (stereo not given) | 14 mg/kg | > 200 mg/kg | inactive | 
48 | CNC1=NC2(CCCCO2)CCS1 (racemic) | 21 mg/kg | 52 mg/kg | inactive | 
49 | CC1CCCC2(CCSC(N)=N2)O1.O=C(O)/C=C\C(=O)O (stereo not given) | 3.2 mg/kg | 25 mg/kg |  | 
50 | O=C(/N=C1\NC2(CCCCO2)CCS1)c1ccc(F)cc1 (stereo in doubt; 33) [listing 2 of 2 here] |  |  | inactive | 
51 | O=C(/N=C1\NC2(CCCCO2)CCS1)c1cccc(C(F)(F)F)c1 (stereo not given) | 11 mg/kg | > 200 mg/kg | inactive | 
52 | NC1=NC2(CCCC(c3ccccc3)O2)CCS1.O=C(O)/C=C\C(=O)O (stereo not given) | > 200 mg/kg | 64 mg/kg |  | 
53 | COc1ccc(C(=O)/N=C2\NC3(CCCCO3)CCS2)cc1OC (stereo not given) | 4.5 mg/kg | 200 mg/kg | inactive | inhibition in vivo at 200 mg/kg (Mus musculus [8]): -75%
